Assay results collected from several papers.
Each line is one published result; the experiments were not run side by side.
Matrix: Caco-2

Structure (SMILES) | conditions | Papp A→B
O=C(O)CCc1ccc(Oc2ccc(-c3noc(-c4ccc(O)cc4)n3)cc2)cc1 | 2 h, pH 7.4 | 18 ×10⁻⁶ cm/s
CNC(=C[N+](=O)[O-])NCCSCc1ccc(CN(C)C)o1 |  | 0.4 ×10⁻⁶ cm/s
CCC(=O)N[C@H]1Cc2cccc(C(=O)OCOC(=O)C(CC)CC)c2OB1O | 5 µM, 2 h, pH 7.4 | 8.25 ×10⁻⁶ cm/s
COCCc1ccc(OCC(O)CNC(C)C)cc1 (stereo not shown) | pH 6.5 | 13.3 ×10⁻⁶ cm/s
Nc1cc(N2CCCCC2)nc(N)[n+]1[O-] | 10 µM, 2 h, pH 7.4 | 4.18 ×10⁻⁶ cm/s
C=CC(=O)Nc1cc(Nc2nccc(-c3cn(C)c4ccccc34)n2)c(OC)cc1N(C)CCN(C)C | pH 6.5 | 12.5 ×10⁻⁶ cm/s
C[C@H]1O[C@@H](O[C@H]2[C@@H](O)C[C@H](O[C@H]3[C@@H](O)C[C@H](O[C@H]4CC[C@@]5(C)[C@H](CC[C@@H]6[C@@H]5C[C@@H](O)[C@]5(C)[C@@H](C7=CC(=O)OC7)CC[C@]65O)C4)O[C@@H]3C)O[C@@H]2C)C[C@H](O)[C@@H]1O | 10 µM, 2 h, pH 7.4 | 0.11 ×10⁻⁶ cm/s
C[C@H]1O[C@@H](O[C@H]2[C@@H](O)C[C@H](O[C@H]3[C@@H](O)C[C@H](O[C@H]4CC[C@@]5(C)[C@H](CC[C@@H]6[C@@H]5C[C@@H](O)[C@]5(C)[C@@H](C7=CC(=O)OC7)CC[C@]65O)C4)O[C@@H]3C)O[C@@H]2C)C[C@H](O)[C@@H]1O |  | 0.0218 ×10⁻⁶ cm/s
O=C(C1CCCCC1)N1CC(=O)N2CCc3ccccc3C2C1 (stereo not shown) |  | 38.4 ×10⁻⁶ cm/s
CCn1c(=O)c2c(nc(S)n2C)n(C)c1=O | 10 µM, 2 h | 2.7 ×10⁻⁶ cm/s
C[C@H]1O[C@@H](O[C@H]2[C@@H](O)C[C@H](O[C@H]3[C@@H](O)C[C@H](O[C@H]4CC[C@@]5(C)[C@H](CC[C@@H]6[C@@H]5C[C@@H](O)[C@]5(C)[C@@H](C7=CC(=O)OC7)CC[C@]65O)C4)O[C@@H]3C)O[C@@H]2C)C[C@H](O)[C@@H]1O | 5 µM, 1 h | 1.3 ×10⁻⁶ cm/s
O=C1C[C@@H](c2ccc(O[C@@H]3O[C@H](CO)[C@@H](O)[C@H](O)[C@H]3O)cc2)Oc2cc(O)ccc21 | 2 h | > 1 ×10⁻⁶ cm/s
CC(C)(C)NCC(O)COc1cccc2c1CC(O)C(O)C2 (stereo not shown) |  | 0.0514 ×10⁻⁶ cm/s
Cc1ncsc1-c1ccc(CNC(=O)[C@@H]2C[C@@H](O)CN2C(=O)[C@@H](NC(=O)C2(F)CC2)C(C)(C)C)c(OCCOc2ccc(CN3CCN(c4cc(-c5ccccc5O)nnc4N)CC3)cc2)c1 | 2 h, pH 7.2 | 2.2 ×10⁻⁶ cm/s
CC(C)c1cccc2c(-c3ccccc3)cc(-c3ccc(-c4ccc(C(=O)O)cc4)[nH]3)nc12 |  | 1.61 ×10⁻⁶ cm/s
COc1cc(F)ccc1-c1ncnc(Nc2cccc(CS(N)(=O)=O)c2)n1 | 2 µM, 2 h, pH 7.2 | 2.2 ×10⁻⁶ cm/s
